Assay [1] is described as follows: Surfactant property of the compound in water assessed as critical micelle concentration or minimal hydrotropic concentration by platinum rod based tensiometric method. The method in brief: (§1)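 Surface tension of aqueous solutions was measured by a rod method based on the Wilhelmy plate. Water was progressively concentrated with a stock surfactant solution at constant volume. At each concentration, readings continued until stable (SD of the last 5 values 0.2 mN/m). MHC or CMC and the plateau γsat were taken from the tension vs concentration curves.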

The next assay has as its system Escherichia coli. In words: Antibacterial activity against Escherichia coli ATCC 8739 after 18 hrs by broth microdilution assay. The format is functional. The conditions noted are these: ATCC 8739, 18 h.
The subject of the next assay is Pseudomonas aeruginosa. In words: Antibacterial activity against Pseudomonas aeruginosa ATCC 27853 after 18 hrs by broth microdilution assay. The class given is functional. The following applies: ATCC 27853, 18 h.
Assay [2] deals with Listeria monocytogenes. In words: Antibacterial activity against Listeria monocytogenes CIP 103575 after 18 hrs by broth microdilution assay. The format is functional. The following applies: CIP 103575, 18 h. The essentials:
(§2)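 Broth MIC testing on Gram-positive strains followed CLSI M100-S17 recommendations. […] Values are in mmol/L. Amoxicillin was the control for Listeria and Enterococcus strains and oxacillin for S. aureus strains.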
In general terms: In broth dilution the organism is exposed to a series of concentrations in liquid medium.

In assay [3] the test system is Staphylococcus aureus. In words: Antibacterial activity against Staphylococcus aureus ATCC 29213 after 18 hrs by broth microdilution assay. The class given is functional. The following applies: ATCC 29213, 18 h. The method in brief: as §2
In assay [4] the test system is Enterococcus faecalis. In words: Antibacterial activity against Enterococcus faecalis ATCC 29212 after 18 hrs by broth microdilution assay. The class given is functional. The following applies: ATCC 29212, 18 h. The essentials:
as §2

Assay [5] can be described thus: Surfactant property of the compound in aqueous solution assessed as critical micelle concentration or minimal hydrotropic concentration. The essentials:
as §1

In assay [6] the test system is Listeria monocytogenes. In words: Antibacterial activity against Listeria monocytogenes isolate 015189074801 after 18 hrs by broth microdilution assay. The class given is functional. The conditions noted are these: isolate 015189074801, 18 h. The essentials: as §2
For assay [7], the system named is Listeria monocytogenes. In words: Antibacterial activity against Listeria monocytogenes isolate 015170199001 after 18 hrs by broth microdilution assay. The format is functional. The following applies: isolate 015170199001, 18 h. The method in brief: as §2
The test system of assay [8] is Listeria monocytogenes. In words: Antibacterial activity against Listeria monocytogenes isolate 015181840701 after 18 hrs by broth microdilution assay. The format is functional. The following applies: isolate 015181840701, 18 h. The essentials: as §2
In assay [9] the test system is Enterococcus faecalis. In words: Antibacterial activity against Enterococcus faecalis isolate 015206179901 after 18 hrs by broth microdilution assay. The following applies: isolate 015206179901, 18 h. The class given is functional. The method in brief: as §2
For assay [10], the system named is Enterococcus faecium. In words: Antibacterial activity against Enterococcus faecium CIP 103510 after 18 hrs by broth microdilution assay. The format is functional. The following applies: CIP 103510, 18 h. The essentials: (§3)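 Enterococcus faecium strains (reference, clinical isolates, VanA isolate) tested by MIC following CLSI recommendations (M100-S17), with amoxicillin as control. […] Values are expressed in mmol/L.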

The subject of assay [11] is Enterococcus faecium. In words: Antibacterial activity against […] Enterococcus faecium isolate 0151850763 after 18 hrs by broth microdilution assay. The format is functional. The conditions noted are these: isolate 0151850763, 18 h. The essentials:
as §3

Assay [12] concerns Enterococcus faecium. In words: Antibacterial activity against Enterococcus faecium isolate 015205731401 after 18 hrs by broth microdilution assay. The format is functional. The conditions noted are these: isolate 015205731401, 18 h. The essentials: as §2
Assay [13] deals with Enterococcus faecium. In words: Antibacterial activity against Enterococcus faecium isolate 015205261801 after 18 hrs by broth microdilution assay. The format is functional. The conditions noted are these: isolate 015205261801, 18 h. The method in brief:
as §3

The subject of assay [14] is Staphylococcus aureus. In words: Antibacterial activity against Staphylococcus aureus ATCC 25923 after 18 hrs by broth microdilution assay. The class given is functional. The following applies: ATCC 25923, 18 h. The essentials: (§4)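 Staphylococcus aureus reference strains and methicillin- and daptomycin-resistant isolates tested by MIC according to CLSI guidance (M100-S17), with oxacillin as control. The endpoint is the lowest concentration with no growth in all replicates versus a negative control at 18 h. Values are reported in mmol/L.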

Assay [15] relates to Staphylococcus aureus. In words: Antibacterial activity against methicillin-resistant Staphylococcus aureus LAC USA300 after 18 hrs by broth microdilution assay. The class given is functional. The essentials: as §4
In assay [16] the test system is Staphylococcus aureus. In words: Antibacterial activity against methicillin-resistant Staphylococcus aureus Mu3 after 18 hrs by broth microdilution assay. The class given is functional. The following applies: Mu3, 18 h. The essentials: as §4
For assay [17], the system named is Staphylococcus aureus. In words: Antibacterial activity against methicillin-resistant Staphylococcus aureus isolate HT 2004-0012 after 18 hrs by broth microdilution assay. The format is functional. The following applies: isolate HT 2004-0012, 18 h. The method in brief:
as §4

Assay [18] has as its system Staphylococcus aureus. In words: Antibacterial activity against methicillin-resistant Staphylococcus aureus isolate LY 1999-0053 after 18 hrs by broth microdilution assay. The class given is functional. The conditions noted are these: isolate LY 1999-0053, 18 h. The essentials: as §4
Assay [19] deals with Staphylococcus aureus. In words: Antibacterial activity against methicillin-resistant Staphylococcus aureus isolate HT 2002-0417 after 18 hrs by broth microdilution assay. The format is functional. The conditions noted are these: isolate HT 2002-0417, 18 h. The method in brief:
as §4

The test system of assay [20] is Staphylococcus aureus. In words: Antibacterial activity against methicillin-resistant Staphylococcus aureus isolate HT 2006-1004 after 18 hrs by broth microdilution assay. The class given is functional. The following applies: isolate HT 2006-1004, 18 h. The method in brief:
as §4

For assay [21], the system named is Staphylococcus aureus. In words: Antibacterial activity against daptomycin-resistant Staphylococcus aureus isolate ST 2015-0188 after 18 hrs by broth microdilution assay. The format is functional. The following applies: isolate ST 2015-0188, 18 h. The method in brief:
as §4

The subject of assay [22] is Staphylococcus aureus. In words: Antibacterial activity against daptomycin-resistant Staphylococcus aureus isolate ST 2014-1288 after 18 hrs by broth microdilution assay. The format is functional. The conditions noted are these: isolate ST 2014-1288, 18 h. The essentials:
as §4

The test system of assay [23] is Staphylococcus aureus. In words: Antibacterial activity against daptomycin-resistant Staphylococcus aureus isolate ST 2015-0989 after 18 hrs by broth microdilution assay. The conditions noted are these: isolate ST 2015-0989, 18 h. The format is functional. The essentials: as §4

Converted amounts (≈) assume the structure as drawn.

Usually MIC stands for the least concentration at which growth counts as inhibited. A lower MIC goes with inhibition by little substance.

Consider `CCCCCCOC[C@H]1O[C@H](OC)[C@H](O)[C@@H](O)[C@@H]1O`, for which, in [1], the CMC was found to be 13.4 mmol/L. The MIC in the assay on Escherichia coli, against Pseudomonas aeruginosa, with Listeria monocytogenes [2], against Staphylococcus aureus [3] and against Enterococcus faecalis [4] was greater than 4000 µM throughout.
Consider `CCCCCCCCOC[C@H]1O[C@H](OC)[C@H](O)[C@@H](O)[C@@H]1O`, for which the CMC in [1] is 0.434 mmol/L. In addition, the MIC with Escherichia coli was greater than 4000 µM; against Pseudomonas aeruginosa, greater than 4000 µM; in the assay with Listeria monocytogenes [2], 2000 µM (≈ 613 µg/mL); against Staphylococcus aureus [3] it was 2000 µM (≈ 613 µg/mL); in the assay with Enterococcus faecalis [4] it was greater than 4000 µM.
Consider `CCCCCCCCCCCCO[C@@H]1O[C@H](CO)[C@@H](O)[C@H](O)[C@H]1O`, for which the CMC in assay [5] was 0.19 mmol/L.
For `CCCCCCCCCCCCOC[C@H]1O[C@H](OC)[C@@H](O)[C@@H](O)[C@@H]1O`, the MIC was 90 µM (≈ 32.6 µg/mL) against Listeria monocytogenes [2]; 90 µM (≈ 32.6 µg/mL) against Staphylococcus aureus [3]; 40 µM (≈ 14.5 µg/mL) with Enterococcus faecalis [4]; 20 µM (≈ 7.25 µg/mL) against Listeria monocytogenes [6]; 40 µM (≈ 14.5 µg/mL) in the assay with Listeria monocytogenes [7]; 40 µM (≈ 14.5 µg/mL) against Listeria monocytogenes [8]. Also, the MIC in the assay on Enterococcus faecalis [9] stood at 90 µM (≈ 32.6 µg/mL); in the assay on Enterococcus faecium [10], 90 µM (≈ 32.6 µg/mL); in the assay on Enterococcus faecium [11], 40 µM (≈ 14.5 µg/mL); against Enterococcus faecium [12] it was 40 µM (≈ 14.5 µg/mL); against Enterococcus faecium [13], 40 µM (≈ 14.5 µg/mL); against Staphylococcus aureus [14], 90 µM (≈ 32.6 µg/mL). The minimal inhibitory concentration (MIC) with Staphylococcus aureus [15] amounted to 90 µM (≈ 32.6 µg/mL); in the assay on Staphylococcus aureus [16], 180 µM (≈ 65.3 µg/mL); against Staphylococcus aureus [17], 90 µM (≈ 32.6 µg/mL); against Staphylococcus aureus [18], 90 µM (≈ 32.6 µg/mL); with Staphylococcus aureus [19], 90 µM (≈ 32.6 µg/mL); in the assay with Staphylococcus aureus [20], 180 µM (≈ 65.3 µg/mL). Moreover, the MIC was 180 µM (≈ 65.3 µg/mL) in the assay on Staphylococcus aureus [21], 90 µM (≈ 32.6 µg/mL) against Staphylococcus aureus [22] and 180 µM (≈ 65.3 µg/mL) in the assay with Staphylococcus aureus [23].
As for `CCCCCOC[C@H]1O[C@H](OC)[C@H](O)[C@@H](O)[C@@H]1O`, the CMC in assay [1] worked out at 35 mmol/L. The MIC with Escherichia coli, against Pseudomonas aeruginosa, in the assay on Listeria monocytogenes [2], in the assay with Staphylococcus aureus [3] and in the assay on Enterococcus faecalis [4] was greater than 4000 µM each time.
For the compound `CCCCC[C@@H]1OC[C@H]2O[C@H](OC)[C@H](O)[C@@H](O)[C@@H]2O1`, the CMC in [1] is 6.5 mmol/L. Also, the MIC against Escherichia coli, in the assay on Pseudomonas aeruginosa, against Listeria monocytogenes [2], against Staphylococcus aureus [3] and against Enterococcus faecalis [4] was greater than 4000 µM in each case.
In the case of `Cc1onc(-c2ccccc2)c1C(=O)N[C@@H]1C(=O)N2[C@@H]1SC(C)(C)[C@@H]2C(=O)O` [OXACILLIN], the MIC with Staphylococcus aureus [3] is 1 µM (≈ 0.401 µg/mL); in the assay with Staphylococcus aureus [14], 50 µM (≈ 20.1 µg/mL); in the assay on Staphylococcus aureus [15], 160 µM (≈ 64.2 µg/mL); against Staphylococcus aureus [16] it was 640 µM (≈ 257 µg/mL); with Staphylococcus aureus [17] it was 80 µM (≈ 32.1 µg/mL); against Staphylococcus aureus [18], 160 µM (≈ 64.2 µg/mL). The MIC was 160 µM (≈ 64.2 µg/mL) against Staphylococcus aureus [19]; 320 µM (≈ 128 µg/mL) in the assay with Staphylococcus aureus [20]; 160 µM (≈ 64.2 µg/mL) against Staphylococcus aureus [21]; 160 µM (≈ 64.2 µg/mL) against Staphylococcus aureus [22]; 320 µM (≈ 128 µg/mL) in the assay with Staphylococcus aureus [23].
On to `CCCCCCCCCCCCOC[C@H]1OC(O)[C@H](O)[C@@H](O)[C@@H]1O` (stereo partly specified), for which, in [5], the CMC came to 0.5 mmol/L.
Take `CCCCCCCCC[C@@H]1OC[C@H]2O[C@H](OC)[C@H](O)[C@@H](O)[C@@H]2O1`: in assay [1], the CMC was determined as 0.15 mmol/L.
For `CCCCCCCCCCC[C@@H]1OC[C@H]2O[C@H](OC)[C@H](O)[C@@H](O)[C@@H]2O1`, the CMC in assay [1] was greater than 0.06 mmol/L.
Regarding `CCCCCCCCCCCCO[C@H]1O[C@H](CO)C(O[C@H]2O[C@H](CO)[C@@H](O)[C@H](O)[C@H]2O)[C@H](O)[C@H]1O` (single isomer, unassigned), in assay [5], the CMC was 0.15 mmol/L.
